What was measured:
[1] = Serum IAsp and IDeg pharmacokinetics; assay type: in vivo, human
Summary of the method: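 Subcutaneous abdominal dosing in T1DM subjects: insulin degludec 0.42 U/kg daily Days 1–5, insulin degludec/insulin aspart 0.6 U/kg on Day 6. Aspart was sampled predose to 12 h on Day 6. Degludec was sampled predose on Days 1–5, then to 48 h, plus 72, 96 and 120 h. Serum levels were measured by validated analyte-specific ELISAs; full analysis set n = 22.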

[2] = acidic pH; no reference given; cited from earlier work
[3] = system: subjects with type 1 diabetes mellitus; test: Safety and tolerability monitoring; assay type: in vivo, human; conditions: 22 subjects
Summary of the method: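 Adults 18–65 y with T1DM on insulin ≥12 months. Regimen: insulin degludec 0.42 U/kg s.c. once daily (~8 p.m.) Days 1–5, then single insulin degludec/insulin aspart 0.6 U/kg s.c. on Day 6, with bolus insulin aspart as needed. Monitored: treatment-emergent AEs, confirmed hypoglycemia (severe per ADA, or plasma glucose <3.1 mmol/L or blood glucose <2.8 mmol/L), physical exam, vital signs, ECG, labs. Summarized descriptively.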

[4] = cited from earlier work
[5] = while IDeg steady state was being attained (Days 1-5)

Q: What does the source list for insulin aspart [IAsp]?
A: AUCIAsp,0–12h (total serum exposure of IAsp in IDegAsp) ([1]; mean, n = 22, serum, ELISA, IDegAsp 0.6 U/kg s.c. (0.18 U/kg IAsp), Day 6): 1,087 pmol h/L; t max,IAsp ([1]; median, n = 22, serum, ELISA, IDegAsp 0.6 U/kg s.c., Day 6): 1.33 h

Q: For Insulin glargine, which “pH at which soluble” value [2] is on record?
A: The value was 4.

Q: What does the source list for insulin degludec [IDeg]?
A: injection site reactions ([3]; during the trial, s.c. administration): No injection site reactions; treatment-emergent changes in clinical laboratory parameters, vital signs, physical examination or ECG ([3]; following subcutaneous administration): no significant treatment-emergent changes; confirmed hypoglycemic episodes [3, 5]: 22 episodes; subjects with confirmed hypoglycemic episodes [3, 5]: 13 subjects; time to clinical steady state ([1]; once-daily IDeg 0.42 U/kg s.c.): 2 to 3 days; duration of action [4]: exceeding 42 h; half-life ([4]; no reference given): > 24 h

— article PMC4065302 (Diabetes Therapy, 2014)
